ChEMBL document CHEMBL1143126, “Synthesis, cytotoxic evaluation, and DNA binding of novel thiazolo[5,4-b]quinoline derivatives” (Bioorg Med Chem, 2008)

Assays:
[1] = test system: SW-620; test: Antiproliferative activity against human SW620 cells after 72 hrs by MTT assay; format: functional, cell-based; conditions: SW-620, 72 h
How it was run: (§1)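 Cells seeded at 4.5–5.0 · 10⁴ cells/ml/well in 24-well plates, then incubated with or without compounds added in DMSO. After 72 h, MTT in PBS pH 7.2 was added. Formazan was dissolved in DMSO and the plates centrifuged, then absorbance was read at 540 nm. % growth inhibition = (1 − treated/untreated absorbance) × 100.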

[2] = Antiproliferative activity against human C33 cells after 72 hrs by MTT assay; format: functional, cell-based; conditions: C33, 72 h; how it was run: as §1
[3] = test system: SW480; test: Antiproliferative activity against human SW480 cells after 72 hrs by MTT assay; format: functional, cell-based; conditions: SW480, 72 h; how it was run: as §1
[4] = test system: DNA; test: Displacement of ethidium bromide from calf thymus DNA; format: nucleic-acid assay; conditions: Bos taurus
How it was run: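 Fluorescence quenching of the DNA–ethidium bromide complex in Tris–HCl pH 7.4 with 0.15 M NaCl and ethidium bromide. Emission read at 584 nm with excitation at 546 nm, corrected for dilution. Precipitation was monitored by 600 nm light scatter at 90°. Qmax is the maximum quenching; Q50 is the concentration giving 50% quenching. Means of three experiments, SD.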

[5] = test system: DNA; test: Ratio of Qmax for calf thymus DNA to Q50 for calf thymus DNA; format: nucleic-acid assay; conditions: Bos taurus
How it was run: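 Efficiency index calculated as Qmax/Q50 from ethidium displacement titrations (Tris–HCl pH 7.4, 0.15 M NaCl). Compounds were added serially from DMSO stocks (DMSO ≤8%), and quenching was read at 584 nm with 546 nm excitation. Qmax is the maximum quenching; Q50 is the concentration for 50% quenching of bound ethidium.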

[6] = test system: HeLa; test: Antiproliferative activity against human HeLa cells after 72 hrs by MTT assay; format: functional, cell-based; how it was run: as §1
[7] = test system: K562; test: Antiproliferative activity against human K562 cells after 72 hrs by MTT assay; format: functional, cell-based; conditions: K562, 72 h; how it was run: as §1

Row | SMILES | IC50 [1] [µM] | IC50 [2] [µM] | IC50 [3] [µM] | Q50 [4] [µM] | Ratio [5] | IC50 [6] [µM] | IC50 [7] [µM]
1 | CSc1nc2c(Nc3cccc(Cl)c3)c3ccccc3nc2s1 | 130 | 129 | 111 | 1.29 | 2 | – | –
2 | COc1ccc(Nc2c3ccccc3nc3sc(SC)nc23)cc1 | 111 | > 200 | > 200 | 9.48 | 0.39 | > 200 | 77.2
3 | CNc1cccc(Nc2c3ccccc3nc3sc(SC)nc23)c1 | 119 | 134 | 101 | 4.18 | 2.37 | – | –
4 | CSc1nc2c(Nc3ccccc3)c3ccccc3nc2s1 | > 200 | 154 | > 200 | 13.6 | 0.31 | > 200 | > 200
5 | CCN(CC)CCNc1c2ccccc2nc2sc(SC)nc12 | 16.9 | 9.06 | 28 | 9.44 | 4.87 | 13 | 7.85
6 | CSc1nc2c(Nc3cccc(O)c3)c3ccccc3nc2s1 | 146 | 146 | 147 | 7.64 | 2.15 | > 200 | 173
7 | CCN(CC)CCNc1nc2c(Cl)c3ccccc3nc2s1 | 15.2 | 9.35 | 19.5 | 11.1 | 2.36 | 12.9 | 9.28
8 | CSc1nc2c(Nc3cccc(C#N)c3)c3ccccc3nc2s1 | 43.8 | 15.1 | 28.7 | 11.5 | 0.68 | 7.75 | 8.01
9 | CSc1nc2c(Nc3ccc(Cl)cc3)c3ccccc3nc2s1 | 146 | > 200 | > 200 | 2.19 | 0.84 | 124 | –
10 | CCN(CC)CCNC(=O)c1cccc(Nc2c3ccccc3nc3sc(SC)nc23)c1 | 19.7 | 19.9 | 13.6 | 16.6 | 1.39 | 21.7 | 12.5
11 | CCN(CC)CCNc1nc2c(Nc3ccccc3)c3ccccc3nc2s1 | – | 22.4 | – | 52.5 | 0.46 | – | –
12 | COc1cc(NS(C)(=O)=O)ccc1Nc1c2ccccc2nc2ccccc12 [AMSACRINE] | – | 8.8 | – | – | – | – | –
13 | Nc1cc(CO)cc(Nc2c3ccccc3nc3ccccc23)c1 | – | – | – | 7.36 | 6.49 | – | –
14 | CSc1nc2c(Nc3ccc(C#N)cc3)c3ccccc3nc2s1 | > 200 | > 200 | > 200 | 14.3 | 0.9 | 140 | 120
15 | CSc1nc2c(Nc3cccc(C(F)(F)F)c3)c3ccccc3nc2s1 | – | 59.7 | – | 0.53 | 3.08 | – | –
16 | CSc1nc2c(Nc3cccc(NC(C)=O)c3)c3ccccc3nc2s1 | 154 | > 200 | > 200 | 18.4 | 0.82 | > 200 | 85.3
17 | CSc1nc2c(Nc3cccc(N)c3)c3ccccc3nc2s1 | > 200 | 139 | > 200 | 6.96 | 1.17 | 176 | 143
18 | CSc1nc2c(Nc3cc(N)cc(CO)c3)c3ccccc3nc2s1 | 184 | > 200 | > 200 | 22.6 | 0.79 | > 200 | 143
19 | COc1cccc(Nc2c3ccccc3nc3sc(SC)nc23)c1 | 26.6 | 75.4 | 66.7 | 3.71 | 1.79 | 25.3 | 22.2
20 | CSc1nc2c(Nc3cccc([N+](=O)[O-])c3)c3ccccc3nc2s1 | 161 | > 200 | > 200 | – | – | 152 | > 200
